In brackets after ≈: the same amount, converted by molar mass. Activity calls are given as the source filed them. No cut-off for these calls is given here.

The test system of assay [1] is Saccharomyces cerevisiae. Nature of the assay: Antifungal activity against Saccharomyces cerevisiae by two fold serial dilution method. In kind it is functional. Put shortly:
(§1)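 MIC determined by two-fold serial dilution in the appropriate nutrient broth, only for compounds that gave sizeable inhibition zones in the well diffusion screen. Final concentrations stepped down by halves from 66 (66, 33, 16.5 …).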

The subject of assay [2] is Priestia megaterium. The assay is described as follows: Antibacterial activity against Bacillus megaterium after 24 hrs by two fold serial dilution method. Format: functional. Put shortly: as §1
For assay [3], the system named is Klebsiella pneumoniae. The assay is described as follows: Antibacterial activity against Klebsiella pneumoniae ATCC 13883 after 24 hrs by agar well diffusion method. In kind it is functional. The method, boiled down:
(§2)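 Agar well diffusion on nutrient agar seeded with bacterial suspension at 1 × 10⁸ CFU/mL. Wells received compound solution from a stock of 100 mg per mL DMSO. Plates incubated 24 h at 37 °C. Read-out is inhibition zone diameter (mm), done in triplicate and averaged.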
(In general: In agar diffusion tests the substance spreads into inoculated agar from a disc or well.)

Assay [4] concerns Candida albicans. The assay is described as follows: Antifungal activity against Candida albicans NRRL Y-477 after 48 hrs by agar well diffusion method. Format: functional. The method, boiled down:
(§3)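 Fungal agar well diffusion on Sabouraud dextrose agar seeded at 1 × 10⁶ CFU/mL. Wells received compound solution from a 100 mg per mL DMSO stock. Incubation 48 h at 28 °C. Inhibition zone diameter (mm) measured in triplicate and averaged.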

For assay [5], the system named is Mycolicibacterium phlei. The assay is described as follows: Antibacterial activity against Mycobacterium phlei after 24 hrs by agar well diffusion method. Format: functional. Put shortly: as §2
For assay [6], the system named is Bacillus subtilis. Nature of the assay: Antibacterial activity against Bacillus subtilis ATCC 6633 after 24 hrs by agar well diffusion method. In kind it is functional. The method, boiled down: as §2
In assay [7] the test system is Staphylococcus aureus. The assay is described as follows: Antibacterial activity against Staphylococcus aureus ATCC 29213 after 24 hrs by two fold serial dilution method. Format: functional. Conditions: ATCC 29213, 24 h. Put shortly: as §1
In assay [8] the test system is Escherichia coli. The assay is described as follows: Antibacterial activity against Escherichia coli ATCC 25922 after 24 hrs by agar well diffusion method. In kind it is functional. The method, boiled down:
as §2

Assay [9] deals with Candida albicans. The assay is described as follows: Antifungal activity against Candida albicans NRRL Y-477 by two fold serial dilution method. In kind it is functional. Put shortly: as §1
For assay [10], the system named is Pseudomonas aeruginosa. The assay is described as follows: Antibacterial activity against Pseudomonas aeruginosa ATCC 27953 after 24 hrs by two fold serial dilution method. Format: functional. Conditions: ATCC 27953, 24 h. Put shortly:
as §1

The subject of assay [11] is Staphylococcus aureus. Nature of the assay: Antibacterial activity against Staphylococcus aureus ATCC 29213 after 24 hrs by agar well diffusion method. Format: functional. Put shortly:
as §2

The test system of assay [12] is Saccharomyces cerevisiae. The assay is described as follows: Antifungal activity against Saccharomyces cerevisiae after 48 hrs by agar well diffusion method. In kind it is functional. Put shortly: as §3
Assay [13] concerns Klebsiella pneumoniae. Nature of the assay: Antibacterial activity against Klebsiella pneumoniae ATCC 13883 after 24 hrs by two fold serial dilution method. In kind it is functional. Conditions: ATCC 13883, 24 h. Put shortly:
as §1

Assay [14] concerns Priestia megaterium. Nature of the assay: Antibacterial activity against Bacillus megaterium after 24 hrs by agar well diffusion method. In kind it is functional. The method, boiled down:
as §2

Assay [15] relates to Bacillus subtilis. The assay is described as follows: Antibacterial activity against Bacillus subtilis ATCC 6633 after 24 hrs by two fold serial dilution method. In kind it is functional. Particulars: ATCC 6633, 24 h. Put shortly:
as §1

For assay [16], the system named is Micrococcus luteus. Nature of the assay: Antibacterial activity against Sarcina lutea after 24 hrs by agar well diffusion method. Format: functional. The method, boiled down: as §2
For assay [17], the system named is Escherichia coli. The assay is described as follows: Antibacterial activity against Escherichia coli ATCC 25922 after 24 hrs by two fold serial dilution method. In kind it is functional. Conditions: ATCC 25922, 24 h. The method, boiled down:
as §1

Assay [18] concerns Pseudomonas aeruginosa. The assay is described as follows: Antibacterial activity against Pseudomonas aeruginosa ATCC 27953 after 24 hrs by agar well diffusion method. In kind it is functional. Put shortly:
as §2

For assay [19], the system named is Mycolicibacterium phlei. Nature of the assay: Antibacterial activity against Mycobacterium phlei after 24 hrs by two fold serial dilution method. In kind it is functional. Put shortly: as §1
The test system of assay [20] is Pseudomonas aeruginosa. Nature of the assay: microbe, parasite or virus in culture. Conditions: ATCC 27953, 24 h, read-out: DIZ.
In assay [21] the test system is Priestia megaterium. The assay is described as follows: Antibacterial activity against Bacillus megaterium at 50 ug/ml after 24 hrs by agar well diffusion method. Format: functional. Particulars: read-out: DIZ.
Assay [22] concerns Micrococcus luteus. Nature of the assay: Antibacterial activity against Sarcina lutea at 50 ug/ml after 24 hrs by agar well diffusion method. Particulars: read-out: DIZ. In kind it is functional.
The subject of assay [23] is Staphylococcus aureus. The assay is described as follows: microbe, parasite or virus in culture. Particulars: ATCC 29213, 24 h, read-out: DIZ.
In assay [24] the test system is Micrococcus luteus. Nature of the assay: Antibacterial activity against Sarcina lutea after 24 hrs by two fold serial dilution method. In kind it is functional. The method, boiled down:
as §1

The subject of assay [25] is Bacillus subtilis. Nature of the assay: microbe, parasite or virus in culture. Conditions: ATCC 6633, 24 h, read-out: DIZ.
Assay [26] has as its system Mycolicibacterium phlei. The assay is described as follows: Antibacterial activity against Mycobacterium phlei at 50 ug/ml after 24 hrs by agar well diffusion method. In kind it is functional. Particulars: read-out: DIZ. The method, boiled down:
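Agar well diffusion. Plates were seeded with bacterial suspension at 1 × 10⁸ CFU/mL spread on nutrient agar. Wells received compound solution made as a 100 mg/mL DMSO stock. Plates were incubated 24 h at 37 °C. Read-out was inhibition zone diameter (mm), run in triplicate and averaged. Ciprofloxacin was the reference.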

The test system of assay [27] is Klebsiella pneumoniae. The assay is described as follows: microbe, parasite or virus in culture. Particulars: ATCC 13883, 24 h, read-out: DIZ.
Assay [28] concerns Saccharomyces cerevisiae. The assay is described as follows: Antifungal activity against Saccharomyces cerevisiae at 50 ug/ml after 48 hrs by agar well diffusion method. Conditions: read-out: DIZ. Format: functional. Put shortly: (§4)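 Fungal agar well diffusion. Plates were seeded with 1 × 10⁶ CFU/mL fungal suspension on Sabouraud dextrose agar. Wells were filled with compound solution from a 100 mg/mL DMSO stock. Plates were incubated 48 h at 28 °C. The mean inhibition zone diameter (mm) was taken from triplicate runs. Ketoconazole was the standard.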

The test system of assay [29] is Candida albicans. The assay is described as follows: Antifungal activity against Candida albicans NRRL Y-477 at 50 ug/ml after 48 hrs by agar well diffusion method. Format: functional. Particulars: NRRL Y-477, 48 h, read-out: DIZ. Put shortly: as §4

What is called MIC is the lowest concentration that inhibits growth of the organism. Read a high MIC as a less susceptible organism. For the compound `CC(=N\NC(=O)COc1ccc2ccccc2c1)/C(=N\Nc1ccc(Cl)cc1)S(=O)(=O)c1ccccc1`, the MIC against Saccharomyces cerevisiae [1] was 8.25 µg/mL (≈ 15.4 µM); in the assay with Priestia megaterium [2] it was 16.5 µg/mL (≈ 30.8 µM); in the assay with Staphylococcus aureus [7] it was 16.5 µg/mL (≈ 30.8 µM); with Candida albicans [9] it was 8.25 µg/mL (≈ 15.4 µM); in the assay with Pseudomonas aeruginosa [10], 16.5 µg/mL (≈ 30.8 µM); in the assay on Klebsiella pneumoniae [13] it was 16.5 µg/mL (≈ 30.8 µM). The MIC against Bacillus subtilis [15] is 33 µg/mL (≈ 61.7 µM); against Escherichia coli [17], 8.25 µg/mL (≈ 15.4 µM). In addition, the “diameter of the inhibition zone (DIZ)” value in the assay on Klebsiella pneumoniae [3] is 24 mm; in the assay with Candida albicans [4], 24 mm; in the assay on Bacillus subtilis [6], 20 mm; in the assay with Escherichia coli [8], 28 mm; with Staphylococcus aureus [11] it was 23 mm; in the assay on Saccharomyces cerevisiae [12], 30 mm. The “diameter of the inhibition zone (DIZ)” value was 23 mm in the assay on Priestia megaterium [14] and 26 mm in the assay on Pseudomonas aeruginosa [18]. Also, the “diameter of the inhibition zone (DIZ)” value in the assay with Mycolicibacterium phlei [5] and in the assay on Micrococcus luteus [16] was “inactive” in each case.

With `O=C(O)c1cn(C2CC2)c2cc(N3CCNCC3)c(F)cc2c1=O` [CIPROFLOXACIN], the MIC is 8.25 µg/mL (≈ 24.9 µM) in the assay on Priestia megaterium [2]; 8.25 µg/mL (≈ 24.9 µM) with Staphylococcus aureus [7]; 16.5 µg/mL (≈ 49.8 µM) with Mycolicibacterium phlei [19]; 16.5 µg/mL (≈ 49.8 µM) with Pseudomonas aeruginosa [10]; 16.5 µg/mL (≈ 49.8 µM) in the assay with Micrococcus luteus [24]; 16.5 µg/mL (≈ 49.8 µM) in the assay with Klebsiella pneumoniae [13]. In addition, the minimal inhibitory concentration (MIC) against Bacillus subtilis [15] turned out to be 8.25 µg/mL (≈ 24.9 µM); against Escherichia coli [17], 16.5 µg/mL (≈ 49.8 µM). Moreover, the zone of inhibition at 50 µg/mL turned out to be 24 mm in the assay on Pseudomonas aeruginosa [20]; 24 mm with Priestia megaterium [21]; 20 mm in the assay with Micrococcus luteus [22]; 20 mm in the assay with Staphylococcus aureus [23]; 22 mm in the assay on Bacillus subtilis [25]; 22 mm with Mycolicibacterium phlei [26]. Besides, in the assay on Klebsiella pneumoniae [27], the zone of inhibition at 50 µg/mL came to 25 mm.

In the case of `CC(=N/NC(=O)COc1ccc(Cl)cc1Cl)/C(=N\Nc1ccc(Cl)cc1)S(=O)(=O)c1ccccc1`, the MIC against Saccharomyces cerevisiae [1] amounted to 4.12 µg/mL (≈ 7.45 µM); against Priestia megaterium [2], 8.25 µg/mL (≈ 14.9 µM); in the assay on Staphylococcus aureus [7], 8.25 µg/mL (≈ 14.9 µM); against Candida albicans [9], 4.12 µg/mL (≈ 7.45 µM); in the assay on Mycolicibacterium phlei [19], 4.12 µg/mL (≈ 7.45 µM); against Pseudomonas aeruginosa [10], 16.5 µg/mL (≈ 29.8 µM). Moreover, the MIC in the assay on Micrococcus luteus [24] was determined as 8.25 µg/mL (≈ 14.9 µM); in the assay with Klebsiella pneumoniae [13], 16.5 µg/mL (≈ 29.8 µM); with Bacillus subtilis [15], 8.25 µg/mL (≈ 14.9 µM); with Escherichia coli [17], 4.12 µg/mL (≈ 7.45 µM). Besides, the “diameter of the inhibition zone (DIZ)” value with Klebsiella pneumoniae [3] came to 28 mm; with Candida albicans [4], 30 mm; with Mycolicibacterium phlei [5], 30 mm; with Bacillus subtilis [6], 29 mm; in the assay with Escherichia coli [8], 30 mm; with Staphylococcus aureus [11] it was 27 mm. Besides, the “diameter of the inhibition zone (DIZ)” value in the assay with Saccharomyces cerevisiae [12] was determined as 32 mm; with Priestia megaterium [14], 32 mm; in the assay with Micrococcus luteus [16], 26 mm; in the assay on Pseudomonas aeruginosa [18], 28 mm.

Consider `CC(=O)N1CCN(c2ccc(OCC3COC(Cn4ccnc4)(c4ccc(Cl)cc4Cl)O3)cc2)CC1` (configuration not stated) [KETOCONAZOLE], for which the results for the MIC in the assay with Saccharomyces cerevisiae [1] and against Candida albicans [9] were 4.12 µg/mL (≈ 7.76 µM) and 8.25 µg/mL (≈ 15.5 µM), respectively. The zone of inhibition at 50 µg/mL in the assay on Saccharomyces cerevisiae [28] is 23 mm; in the assay with Candida albicans [29], 22 mm.

Values taken from ChEMBL document CHEMBL1949515, “Regioselective synthesis and antimicrobial activities of some novel aryloxyacetic acid derivatives” (2012).
